Consider three compounds from ChEMBL document CHEMBL1149042, “Antihypertensive activity of 6-O-galloyl-D-glucose, a phenolic glycoside from Sapium sebiferum” (1994).

Active and inactive are the calls of the source. No cut-off for these calls is given here.

Test [1] has as its system Rattus norvegicus. Nature of the test: Antihypertensive activity in SHR rat assessed as changes in tail arterial mean blood pressure at 1 mg/kg, iv. The test is classed as functional, Artery. Summed up:
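Conscious SHR (250–280 g) with systemic pressure above 180 mm Hg, given a single bolus in Locke-Ringer solution into the cannulated femoral vein over 20 sec. Tail arterial mean pressure was taken by indirect tail-cuff with a photoelectric pulse sensor at 28 ± 1° without pre-warming, at 10-min intervals. Controls received vehicle.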

The test system of test [2] is Rattus norvegicus. Put plainly: Antihypertensive activity in SHR rat assessed as changes in tail arterial mean blood pressure at 5 mg/kg, iv. The test is classed as functional, Artery. Summed up:
(§1)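 SHR rats (250–280 g) with systemic pressure above 180 mm Hg were used. Compound in Locke-Ringer solution was given as a single iv bolus over 20 sec into a cannulated femoral vein. Pressure was read by indirect tail-cuff with a photoelectric pulse sensor at 28 °C without pre-warming, every 10 min, versus pre-dose control. Controls received vehicle. Activity required a significant fall lasting at least 30 min.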

Test [3] concerns Rattus norvegicus. Nature of the test: Antihypertensive activity in iv dosed SHR rat assessed as changes in tail arterial mean blood pressure relative to control. Type of test: functional, organism-based. The note with it: Artery. Put shortly:
as §1

For test [4], the system named is Rattus norvegicus. Nature of the test: Antihypertensive activity in SHR rat assessed as reversible inhibition of pentobarbitol-induced increase in blood pressure at 20 mg/kg after 2 hrs. The test is classed as functional, organism-based. On the set-up: dose 20 mg/kg. Put shortly: as §1
Test [5] deals with Rattus norvegicus. Nature of the test: Antihypertensive activity in iv dosed SHR rat assessed as reduction in pentobarbitol-induced increase in blood pressure. The test is classed as functional, organism-based.
Test [6] concerns Rattus norvegicus. Nature of the test: Inhibition of noradrenaline release in sham operated anesthetized SHR rat plasma at 10 mg/kg, iv after 20 mins. The test is classed as functional. Put shortly: (§2)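 Plasma was sampled 20 min after a single iv bolus in anaesthetized adrenalectomized rats (bilateral, dorsal approach under ether, 24 h recovery) or sham-operated SHR. Blood (2 ml) came from the optic sinus under ether and was spun at 5,000 × g for 10 min at 4°. Plasma (200 μl) received 20 ng DHBA internal standard and was adsorbed onto alumina with 30 min shaking. Vehicle-treated rats were controls, n=8, mean ± S.D.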

Test [7] has as its system Rattus norvegicus. Nature of the test: Antihypertensive activity in adrenalectomized anesthetized SHR rat assessed as reduction of mean blood pressure at 5 mg/kg, iv. Type of test: functional. Summed up:
(§3)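 Anaesthetized SHR given a single iv bolus. For adrenalectomized rats, bilateral adrenalectomy was done by dorsal approach under ether, with 24 h recovery before use. Sham-operated rats served as controls. Mean arterial pressure was recorded against vehicle-treated controls. Values are mean ± S.D. of 8 animals, and significance was tested by Dunnett's t-test.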

The test system of test [8] is Rattus norvegicus. Nature of the test: Inhibition of noradrenaline release in adrenalectomized anesthetized SHR rat plasma at 10 mg/kg, iv after 20 mins. Type of test: functional. Put shortly:
as §2

Test [9] relates to Rattus norvegicus. Nature of the test: Vasorelaxation activity in anesthetized normotensive rat assessed as reduction of Bay-K 8644-induced mean arterial blood pressure at 10 mg/kg, iv after 20 mins.
The test system of test [10] is Rattus norvegicus. Nature of the test: Inhibition of noradrenaline release in sham operated anesthetized SHR rat plasma at 5 mg/kg, iv after 20 mins. Type of test: functional. Summed up: as §2
Test [11] relates to Rattus norvegicus. Put plainly: Antihypertensive activity in sham operated anesthetized SHR rat assessed as reduction of mean blood pressure at 1 mg/kg, iv. Type of test: functional. Summed up: as §3
Test [12] relates to Rattus norvegicus. Nature of the test: Vasorelaxation activity in SHR rat assessed as reduction of methoxamine-induced mean arterial blood pressure at 10 mg/kg, iv after 20 mins. Type of test: functional.
Test [13] relates to Rattus norvegicus. Nature of the test: Inhibition of noradrenaline release in adrenalectomized anesthetized SHR rat plasma at 1 mg/kg, iv after 20 mins. Type of test: functional. Put shortly: as §2
The subject of test [14] is Rattus norvegicus. Nature of the test: Vasorelaxation activity in SHR rat assessed as reduction of methoxamine-induced mean arterial blood pressure at 5 mg/kg, iv after 20 mins. Type of test: functional.
For test [15], the system named is Rattus norvegicus. Nature of the test: Antihypertensive activity in adrenalectomized anesthetized SHR rat assessed as reduction of mean blood pressure at 1 mg/kg, iv. Type of test: functional. Put shortly: as §3
Test [16] deals with Rattus norvegicus. Put plainly: Inhibition of noradrenaline release in sham operated anesthetized SHR rat plasma at 1 mg/kg, iv after 20 mins. The test is classed as functional. Put shortly: as §2
In test [17] the test system is Rattus norvegicus. Put plainly: Vasorelaxation activity in anesthetized normotensive rat assessed as reduction of Bay-K 8644-induced mean arterial blood pressure at 15 mg/kg, iv after 20 mins.
For test [18], the system named is Rattus norvegicus. Put plainly: Inhibition of noradrenaline release in sham operated anesthetized SHR rat plasma at 15 mg/kg, iv after 20 mins. The test is classed as functional. Summed up: as §2
The test system of test [19] is Rattus norvegicus. Put plainly: Antihypertensive activity in sham operated anesthetized SHR rat assessed as reduction of mean blood pressure at 10 mg/kg, iv. The test is classed as functional. Summed up: as §3
Test [20] relates to Rattus norvegicus. Put plainly: Vasorelaxation activity in SHR rat assessed as reduction of methoxamine-induced mean arterial blood pressure at 15 mg/kg, iv after 20 mins. The test is classed as functional.
For test [21], the system named is Rattus norvegicus. Nature of the test: Antihypertensive activity in sham operated anesthetized SHR rat assessed as reduction of mean blood pressure at 15 mg/kg, iv. The test is classed as functional. Put shortly: as §3
Test [22] has as its system Rattus norvegicus. Nature of the test: Inhibition of noradrenaline release in adrenalectomized anesthetized SHR rat plasma at 5 mg/kg, iv after 20 mins. Type of test: functional. Put shortly: as §2
In test [23] the test system is Rattus norvegicus. Put plainly: Antihypertensive activity in sham operated anesthetized SHR rat assessed as reduction of mean blood pressure at 5 mg/kg, iv. The test is classed as functional. Put shortly:
as §3

The subject of test [24] is Rattus norvegicus. Nature of the test: Antihypertensive activity in adrenalectomized anesthetized SHR rat assessed as reduction of mean blood pressure at 10 mg/kg, iv. Type of test: functional. Put shortly:
as §3

In test [25] the test system is Rattus norvegicus. Nature of the test: Antihypertensive activity in adrenalectomized anesthetized SHR rat assessed as reduction of mean blood pressure at 15 mg/kg, iv. Type of test: functional. Summed up:
as §3

For test [26], the system named is Rattus norvegicus. Nature of the test: Inhibition of noradrenaline release in adrenalectomized anesthetized SHR rat plasma at 15 mg/kg, iv after 20 mins. The test is classed as functional. Summed up: as §2
The test system of test [27] is Rattus norvegicus. Put plainly: Vasorelaxation activity in SHR rat assessed as reduction of Bay-K 8644-induced mean arterial blood pressure at 5 mg/kg, iv after 20 mins. The test is classed as functional.
The subject of test [28] is Rattus norvegicus. Put plainly: Antihypertensive activity in SHR rat assessed as reduction in pentobarbitol-induced increase in blood pressure at 0.1 mg/kg, iv. Type of test: functional. Put shortly: as §1

In the case of `O=C(OC[C@H]1O[C@@H](O)[C@H](O)[C@@H](O)[C@@H]1O)c1cc(O)c(O)c(O)c1`, the Activity in the test with Rattus norvegicus [1] was 17.3 mmHg; with Rattus norvegicus [2] it was 29.6 mmHg; in the test on Rattus norvegicus [3], “Dose-dependent effect”. The outcome with Rattus norvegicus [4] and in the test with Rattus norvegicus [5] was Active.

Turning to `COC(=O)C1=C(C)NC(C)=C(C(=O)OC)C1c1ccccc1[N+](=O)[O-]` [NIFEDIPINE], the Activity was 10.8 mmHg in the test with Rattus norvegicus [1]; 1.62 pmol/mL in the test with Rattus norvegicus [6]; 143.8 mmHg with Rattus norvegicus [7]; 1.49 pmol/mL in the test on Rattus norvegicus [8]; 23.6 mmHg in the test on Rattus norvegicus [9]; 2.04 pmol/mL with Rattus norvegicus [10]. In addition, the Activity in the test on Rattus norvegicus [11] was found to be 168.4 mmHg; in the test with Rattus norvegicus [12] it was 29.8 mmHg; with Rattus norvegicus [13], 2.04 pmol/mL; with Rattus norvegicus [14] it was 36.3 mmHg; in the test on Rattus norvegicus [15], 161.1 mmHg; in the test with Rattus norvegicus [16], 2.37 pmol/mL. Also, the Activity in the test with Rattus norvegicus [17] was 14.3 mmHg; with Rattus norvegicus [18] it was 1.28 pmol/mL; in the test on Rattus norvegicus [19] it was 140.9 mmHg; in the test with Rattus norvegicus [20], 17.1 mmHg; in the test on Rattus norvegicus [21], 118.7 mmHg; in the test on Rattus norvegicus [22], 1.76 pmol/mL. Besides, the Activity with Rattus norvegicus [23] came to 151.2 mmHg; with Rattus norvegicus [24], 132.4 mmHg; in the test with Rattus norvegicus [25] it was 110.4 mmHg; with Rattus norvegicus [26], 1.12 pmol/mL; with Rattus norvegicus [27] it was 34.1 mmHg.

On to `COc1cc2nc(N3CCN(C(=O)c4ccco4)CC3)nc(N)c2cc1OC` [PRAZOSIN], for which the Activity with Rattus norvegicus [28] was found to be 31.4 mmHg.
